Here are results for 29 compounds from PubChem BioAssay AID624466 (The Scripps Research Institute Molecular Screening Center, 2012).

Where “and” joins values, the source holds several entries; their conditions need not be identical. Equal entries are not always repeated. Among all 360,000 compounds or so, about 5,400 (1.5%) were called active. Many of the other results were omitted from the sample, so actives are more common in it than they were. Unmarked numbers belong to inactive results.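 How the source made its calls: active means inhibition above a per-plate cutoff, the mean inhibition of test compounds on that plate plus 3 SD (cut at about 49% in these data); inactive means the rest.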

By inhibition is commonly meant the drop in the measured response relative to a control, in per cent.

Trace amine-associated receptor 1 (Homo sapiens), sequence (Q96RJ0 whole entry, looked up): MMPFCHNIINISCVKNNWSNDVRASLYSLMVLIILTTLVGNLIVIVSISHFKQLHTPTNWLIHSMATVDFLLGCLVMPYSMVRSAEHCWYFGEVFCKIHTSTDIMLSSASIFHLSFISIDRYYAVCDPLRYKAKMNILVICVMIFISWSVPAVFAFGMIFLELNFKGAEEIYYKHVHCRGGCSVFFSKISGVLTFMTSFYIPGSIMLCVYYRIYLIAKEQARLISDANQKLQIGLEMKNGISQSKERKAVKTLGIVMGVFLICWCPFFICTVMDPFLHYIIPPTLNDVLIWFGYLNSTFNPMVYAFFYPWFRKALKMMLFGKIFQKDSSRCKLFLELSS

The test concerns the target Trace amine-associated receptor 1 (Homo sapiens) (UniProt Q96RJ0). Description: human TAAR1 antagonists, primary screen, Fluo-8 calcium fluorescence, CHO RD-HGA16 cells (AID 624466).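 Further: 0% = DMSO plus EC80 beta-PEA response and 100% = DMSO alone without agonist.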 As to conditions: CHO RD-HGA16 TAAR1, Fluo-8 calcium fluorescence, antagonist; at 3 µM; active compounds read high. In short, it runs like this:
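Material: RD-HGA16 CHO cells with stable hTAAR1 and Gα16; Dosing: single nominal final test compound concentration of 3 µM; Schedule: seeding 17-24 h prior, 75-min 37 °C, 30-min RT dye loading; Detection: kinetic Fluo-8 calcium fluorescence measurement; Measure: % inhibition from peak post-agonist over basal fluorescence ratio; Benchmarks: vehicle and agonist controls.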
For `CC(=O)c1c(O)n(C2CCCCCC2)c(=O)[nH]c1=O`, the inhibition was -7.9%. Regarding `COC(=O)C1=C(c2ccc(F)cc2OCc2ccccc2)C[C@@H]2CC[C@H]1N2C(=O)NCc1ccc(OC)c(OC)c1`, the inhibition was 60.1% (active). Regarding `CC12CCC3C(CCC4CC(=O)CCC43C)C1CC(=NO)C2=O` (centres undefined), the inhibition was -3.38%. With `c1ccc(CCNC2CCCCCC2)cc1`, the inhibition was 85.7% (active). As to `Cc1ccc(Cn2nnnc2CN2CCC(n3nnc4ccccc43)CC2)cc1`, the inhibition was -2.23%. `CC[N+]1(C)CCCC(OC(=O)C(O)(c2ccccc2)c2ccccc2)C1` (centres undefined): the inhibition is -0.72%. As to `CS(=O)(=O)N1CCC2CCNC2C1` (centres undefined), the inhibition was -17.4%.

Take `O=c1[nH]c2ccccc2n1C1CCN(C(c2ccnc3ccccc23)c2nnnn2Cc2ccccc2)CC1` (centres undefined): the inhibition is 54.6% (active). Under `COc1ccc2c(c1)[C@@]13CCCCC1[C@@H](C2)NCC3` (some centres undefined) stands 2.15%; under `Oc1ccc2c3c1OC1[C@H](O)CC[C@@]4(O)[C@@H](C2)N(CC2CC2)CC[C@]314` (some centres undefined), -34.9% and -15.5%. Under `COC(=O)C1=C(c2ccc(F)cc2OCc2ccccc2)C[C@@H]2CC[C@H]1N2C(=O)NCc1ccc2[nH]ccc2c1` stands 29.6%; under `O=S(=O)(c1ccccc1)N1CCC2CCNC2C1` (centres undefined), -13.7%; under `COC(=O)C1=C(c2ccc(OCc3ccccc3)cc2)C[C@@H]2CC[C@H]1N2C(=O)NCc1ccc(Cl)cc1`, -21.6%.

As to `CC(C)c1ccc(O)c(CN2CCN(c3ccccc3)CC2)c1`, the inhibition was -1.33%.

On to `CC(=O)Nc1ccc(C(=O)C(Cc2ccccc2)N(C)C)cc1` (centres undefined), for which the inhibition is -13.4%. Regarding `CC(Cc1ccccc1)NCCC(c1ccccc1)c1ccccc1` (centres undefined), the inhibition is 45.6%.

For `Cn1c(O)c(C=NCCCC(=O)O)c(=O)n(C)c1=O`, the inhibition was -5.57%.

For the compound `COC(=O)C1=C(c2ccc(OCc3ccccc3)cc2)C[C@@H]2CC[C@H]1N2C(=O)NCc1cccc(F)c1`, the inhibition was -9.38%.

With `COC1=CC=C2[C@H]3Cc4ccc(OC)c5c4[C@@]2(CCN3C)C1O5` (some centres undefined), the inhibition is -0.15%.

Consider `O=C1NC(=O)C(C/C=C/c2ccccc2)C(=O)N1`, for which the inhibition was 9.88%. On to `COc1cc(OC)cc(C(=O)NCCN2CCC3(CC2)C(=O)NCN3c2ccccc2)c1`, for which the inhibition was -2.28%. Take `CN(C)/C=C(\C=[N+](C)C)c1[nH]ncc1[N+](=O)[O-]`: the inhibition is -2.16%. As for `COC(=O)N1C(c2ccccc2)C1c1ccccc1` (centres undefined), the inhibition is 2.76%.

With `COc1ccc(-n2nnnc2C(c2cccc3ccccc23)N2CCC(n3c(=O)[nH]c4ccccc43)CC2)cc1` (centres undefined), the inhibition is 40.3%.

With `O=c1[nH]c(=O)n(-c2ccccc2)c(O)c1C=NC12CN3CN(CN(C3)C1)C2`, the inhibition is 3.93%. For the compound `COc1ccccc1-n1c(O)c(C=NC2CC2)c(=O)[nH]c1=O`, the inhibition was 5.89%. Consider `CC(Cc1ccccc1)NC=O` (centres undefined), for which the inhibition is 74.1% (active). As for `CCC(C)NC1(c2ccccc2)CCCCC1` (centres undefined), the inhibition was -0.42%.

In the case of `CC(C)(C)c1ccc(OC(=O)N2CCCCC2)cc1`, the inhibition was 21.5%.
